Test results reported in ChEMBL document CHEMBL4477180, “Synthesis and Structure-Activity Relationships of N-Dihydrocoptisine-8-ylidene Aromatic Amines and N-Dihydrocoptisine-8-ylidene Aliphatic Amides as Antiulcerative Colitis Agents Targeting XBP1” (J Nat Prod, 2016).
Active and inactive are the calls of the source. The calls are words filed in the database; no cut-off is given here.

What was measured:
[1] = Cytotoxicity against rat IEC-6 cells assessed as survival at 10 uM by MTT assay; type: cell-based; settings: read-out: Survival
[2] = molecular target: T1, X-box-binding protein 1 (Rattus norvegicus) (UniProt Q9R1S4); test: Activation of XBP1 in rat IEC-6 cells assessed as transcriptional activity at 10 uM measured after 48 hrs by dual luciferase reporter gene assay relative to con 2; type: cell-based
T1 sequence (whole entry): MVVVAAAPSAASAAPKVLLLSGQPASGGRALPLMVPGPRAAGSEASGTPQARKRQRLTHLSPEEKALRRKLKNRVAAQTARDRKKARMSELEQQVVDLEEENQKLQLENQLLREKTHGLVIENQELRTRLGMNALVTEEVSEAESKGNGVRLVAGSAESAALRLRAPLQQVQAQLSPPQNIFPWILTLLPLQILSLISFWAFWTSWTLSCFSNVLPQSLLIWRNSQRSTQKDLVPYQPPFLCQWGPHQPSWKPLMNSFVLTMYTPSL
Outline: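 XBP1 transcriptional activity read by dual luciferase reporter in growth-phase IEC-6 cells (5 × 10⁴ cells/well). Cells had 4 h plasmid transfection at 37 °C, 5% CO₂, then were coincubated 48 h with compound at 10 μM. Con 1 served as background contrast and con 2 as the pGL3-basic vector control.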

X-box-binding protein 1 = molecular target: T2, X-box-binding protein 1 (Rattus norvegicus, UniProt Q9R1S4); test: Activation of XBP1 in rat IEC-6 cells assessed as transcriptional activity measured after 48 hrs by dual luciferase reporter gene assay; type: cell-based
T2 sequence (Q9R1S4 whole entry): T1 sequence (whole entry)
Outline: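 Dose–effect version of the IEC-6 XBP1 dual luciferase reporter assay. Cells (5 × 10⁴/well) had 4 h plasmid transfection at 37 °C, 5% CO₂, then 48 h coincubation with compound; EC₅₀ was taken from the dose–effect relationship.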

Mus musculus [3] = test: Antiulcerative activity in DSS-induced C57BL/6J mouse model of acute ulcerative colitis assessed as body weight loss at 300 mg/kg, po measured over 7 days (reference value: 18%); type: functional
Mus musculus [4] = test: Antiulcerative activity in DSS-induced C57BL/6J mouse model of acute ulcerative colitis assessed as colon contracture at 300 mg/kg, po measured over 7 days (reference value: 37 %); type: functional
Outline: (§1)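 Acute DSS colitis in C57bl/6j mice (n = 8/group), oral dosing (200 mg/kg test, SASP 300 mg/kg), 7-day trial with normal and DSS model groups. Colon length was measured at the end of the trial, and contracture was given as percentage shortening versus normal controls.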

Mus musculus [5] = test: Antiulcerative activity in DSS-induced C57BL/6J mouse model of acute ulcerative colitis assessed as inhibition of disease activity index at 300 mg/kg, po measured over 7 days relative to control; type: functional; settings: 168 h
Outline: (§2)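 Disease activity index (DAI) was scored in DSS-induced acute UC C57bl/6j mice (n = 8/group) given oral compound at 200 mg/kg or SASP at 300 mg/kg over 7 days. Inhibition ratio (IR %) is reported relative to the DSS model group.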

Mus musculus [6] = test: Antiulcerative activity in DSS-induced C57BL/6J mouse model of acute ulcerative colitis assessed as colon macroscopic damage index at 300 mg/kg, po measured over 7 days (reference value: 4.63 +/- 0.52); type: functional
Mus musculus [7] = test: Antiulcerative activity in DSS-induced C57BL/6J mouse model of acute ulcerative colitis assessed as partial disappearance of inflammatory edema at 300 mg/kg, po measured over 7 days by microscopic analysis
Mus musculus [8] = test: Antiulcerative activity in DSS-induced C57BL/6J mouse model of acute ulcerative colitis assessed as body weight loss at 200 mg/kg, po measured over 7 days (reference value: 18%); type: functional
Mus musculus [9] = test: Antiulcerative activity in DSS-induced C57BL/6J mouse model of acute ulcerative colitis assessed as colon contracture at 200 mg/kg, po measured over 7 days (reference value: 37 %); type: functional; outline: as §1
Mus musculus [10] = test: Antiulcerative activity in DSS-induced C57BL/6J mouse model of acute ulcerative colitis assessed as inhibition of disease activity index at 200 mg/kg, po measured over 7 days relative to control; type: functional; settings: 168 h; outline: as §2
Mus musculus [11] = test: Antiulcerative activity in DSS-induced C57BL/6J mouse model of acute ulcerative colitis assessed as colon macroscopic damage index at 200 mg/kg, po measured over 7 days (reference value: 4.63 +/- 0.52); type: functional
Mus musculus [12] = test: Antiulcerative activity in DSS-induced C57BL/6J mouse model of acute ulcerative colitis assessed as regular arrangement of IEC cells at 200 mg/kg, po measured over 7 days by microscopic analysis; type: functional, organism-based
Outline: (§3)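 At the end of the 7-day DSS acute UC trial in C57bl/6j mice (oral 200 mg/kg; SASP 300 mg/kg; normal and model groups), colon tissue was examined microscopically after HE staining at ×200 for histopathological change.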

Mus musculus [13] = test: Antiulcerative activity in DSS-induced C57BL/6J mouse model of acute ulcerative colitis assessed as improvement in colon lesion at 200 mg/kg, po measured over 7 days by microscopic analysis; type: functional, organism-based; outline: as §3

## c1ccc(/N=c2/c3c4c(ccc3cc3n2CCc2cc5c(cc2-3)OCO5)OCO4)cc1
[1]
  viability at 10 µM: 79 to 103%
[2]
  fold change (FC): > 1.07
X-box-binding protein 1; read-out: EC50
  EC50: 113 nM

## CCCCCC(=O)/N=c1\c2c3c(ccc2cc2n1CCc1cc4c(cc1-2)OCO4)OCO3
[1]
  viability at 10 µM: 79 to 103%
[2]
  fold change (FC): > 1.07
X-box-binding protein 1; read-out: EC50
  EC50: 70.8 nM

## O=C(O)C1=C/C(=N\Nc2ccc(S(=O)(=O)Nc3ccccn3)cc2)C=CC1=O
Mus musculus [3]
  Activity: 9%
Mus musculus [4]
  Activity: 24%
Mus musculus [5]
  inhibition in vivo at 300 mg/kg: 18%
Mus musculus [6]
  Activity: 3.17
Mus musculus [7]
  Activity: Active

## O=c1c2c3c(ccc2cc2n1CCc1cc4c(cc1-2)OCO4)OCO3
[2]
  fold change (FC): > 1.07
X-box-binding protein 1; read-out: EC50
  EC50: 79.8 nM

## CCCCCCCC(=O)/N=c1\c2c3c(ccc2cc2n1CCc1cc4c(cc1-2)OCO4)OCO3
[1]
  viability at 10 µM: 79 to 103%
[2]
  Ratio: 0.78 to 107
X-box-binding protein 1
  EC50: Not Active

## Brc1ccc(/N=c2/c3c4c(ccc3cc3n2CCc2cc5c(cc2-3)OCO5)OCO4)cc1
[1]
  viability at 10 µM: 79 to 103%
[2]
  fold change (FC): > 1.07
X-box-binding protein 1; read-out: EC50
  EC50: 48.9 nM

## [Cl-].c1c2c(cc3c1OCO3)-c1cc3ccc4c(c3c[n+]1CC2)OCO4 [COPTISINE CHLORIDE]
[1]
  viability at 10 µM: 79 to 103%
[2]
  Ratio: 0.78 to 107
X-box-binding protein 1
  EC50: Not Active

## Fc1ccc(/N=c2/c3c4c(ccc3cc3n2CCc2cc5c(cc2-3)OCO5)OCO4)cc1
[1]
  viability at 10 µM: 79 to 103%
[2]
  fold change (FC): > 1.07
X-box-binding protein 1; read-out: EC50
  EC50: 346 nM

## CC(=O)/N=c1\c2c3c(ccc2cc2n1CCc1cc4c(cc1-2)OCO4)OCO3
[1]
  viability at 10 µM: 79 to 103%
[2]
  fold change (FC): > 1.07
X-box-binding protein 1; read-out: EC50
  EC50: 283 nM

## N=c1c2c3c(ccc2cc2n1CCc1cc4c(cc1-2)OCO4)OCO3
[1]
  viability at 10 µM: 79 to 103%
[2]
  Ratio: 0.78 to 107
X-box-binding protein 1
  EC50: Not Active

## CCC(=O)/N=c1\c2c3c(ccc2cc2n1CCc1cc4c(cc1-2)OCO4)OCO3
[1]
  viability at 10 µM: 79 to 103%
[2]
  fold change (FC): > 1.07
X-box-binding protein 1; read-out: EC50
  EC50: 289 nM

## Clc1ccc(/N=c2/c3c4c(ccc3cc3n2CCc2cc5c(cc2-3)OCO5)OCO4)cc1
[1]
  viability at 10 µM: 79 to 103%
[2]
  fold change (FC): > 1.07
X-box-binding protein 1; read-out: EC50
  EC50: 174 nM

## COc1ccc(/N=c2/c3c4c(ccc3cc3n2CCc2cc5c(cc2-3)OCO5)OCO4)cc1
[1]
  viability at 10 µM: 79 to 103%
[2]
  Ratio: 0.78 to 107
X-box-binding protein 1; read-out: EC50
  EC50: 184 nM

## Cc1ccc(/N=c2/c3c4c(ccc3cc3n2CCc2cc5c(cc2-3)OCO5)OCO4)cc1
[1]
  viability at 10 µM: 79 to 103%
[2]
  fold change (FC): > 1.07
X-box-binding protein 1; read-out: EC50
  EC50: 13.2 nM
Mus musculus [8]
  Activity: 11%
Mus musculus [9]
  Activity: 9%
Mus musculus [10]
  inhibition in vivo at 200 mg/kg: 27%
Mus musculus [11]
  Activity: 2.63
Mus musculus [12]
  Activity: Active

## CCCCC(=O)/N=c1\c2c3c(ccc2cc2n1CCc1cc4c(cc1-2)OCO4)OCO3
[1]
  viability at 10 µM: 79 to 103%
[2]
  fold change (FC): > 1.07
X-box-binding protein 1; read-out: EC50
  EC50: 32.5 nM
Mus musculus [8]
  Activity: 10%
Mus musculus [9]
  Activity: 15%
Mus musculus [10]
  inhibition in vivo at 200 mg/kg: 33%
Mus musculus [11]
  Activity: 2.63
Mus musculus [13]
  Activity: Active

## CCCCCCC(=O)/N=c1\c2c3c(ccc2cc2n1CCc1cc4c(cc1-2)OCO4)OCO3
[1]
  viability at 10 µM: 79 to 103%
[2]
  Ratio: 0.78 to 107
X-box-binding protein 1
  EC50: Not Active

## CCCC(=O)/N=c1\c2c3c(ccc2cc2n1CCc1cc4c(cc1-2)OCO4)OCO3
[1]
  viability at 10 µM: 79 to 103%
[2]
  fold change (FC): > 1.07
X-box-binding protein 1; read-out: EC50
  EC50: 119 nM
